This passage reports folding enthalpy and Tm results from the array DNA melting data of Ke et al. (doi:10.1101/2024.01.08.574731).

The nature of data set [1]: folding enthalpy; higher = less favourable; fluorescence melt of hairpins on a sequencing array, two-state fit. As to conditions: sodium 0.088 M. In outline:
(§1)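 Two-state fits, bootstrapped, provided melting temperature and folding enthalpy from Cy3 fluorescence normalised to pre-quench Cy3 and to control constructs. Library hairpins with annealed Cy3 and quencher oligos were imaged on a sequenced MiSeq flow cell in 50 mM Na-HEPES pH 8.0, 25 mM NaCl, at 2.5 °C intervals up to 60 °C. Four replicates were combined with inverse-variance weighting. A 9.35 °C upward shift was applied to fitted temperatures to match UV melts.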

The nature of data set [2]: melting temperature; fluorescence melt of hairpins on a sequencing array, two-state fit, raised by 9.35 °C to match UV melts. As to conditions: sodium 0.088 M. Summed up:
as §1

For the sequence GATCCTAAAGAGGATC ((((((....)))))), in data set [1], the folding enthalpy is -31.3 kcal/mol. For the same sequence, the Tm in data set [2] came out at 46.1 °C.

GATCCTAATCAGGATC ((((((....)))))): the folding enthalpy in data set [1] is -38.6 kcal/mol. Besides, the Tm in data set [2] came to 50.5 °C.

Take GATCCTACAGAGGATC ((((((....)))))): the folding enthalpy in data set [1] was -29.6 kcal/mol. The Tm in data set [2] amounted to 50.4 °C.

Take GATCCTAGACAGGATC ((((((....)))))): the folding enthalpy in data set [1] is -36.5 kcal/mol. The Tm in data set [2] is 50.4 °C.

Consider GATCCTATAAGGATC ((((((...)))))), for which the folding enthalpy in data set [1] was -37.8 kcal/mol. In addition, the Tm in data set [2] is 55.2 °C.

Turning to GATCCTATCGAGGATC ((((((....)))))), in data set [1], the folding enthalpy is -27.1 kcal/mol. Moreover, in data set [2], the Tm is 51.9 °C.

Consider GATCCTATGAGGATC ((((((...)))))), for which the folding enthalpy in data set [1] was -34.7 kcal/mol. Besides, in data set [2], the Tm came to 53.7 °C.

For GATCCTATGTAGGATC ((((((....)))))), in data set [1], the folding enthalpy was -34.9 kcal/mol. Moreover, the Tm in data set [2] stood at 54.5 °C.

Consider GATCCTCAAAAGGATC ((((((....)))))), for which the folding enthalpy in data set [1] was -32.5 kcal/mol. In data set [2], the Tm amounted to 51.3 °C.

In the case of GATCCTCACCAGGATC ((((((....)))))), the folding enthalpy in data set [1] was -38.6 kcal/mol. Also, the Tm in data set [2] is 50.9 °C.

With GATCCTCACGAGGATC ((((((....)))))), the folding enthalpy in data set [1] was -43.3 kcal/mol. Further, in data set [2], the Tm was determined as 54.8 °C.

As for GATCCTCAGAAGGATC ((((((....)))))), in data set [1], the folding enthalpy was -35.3 kcal/mol. Besides, in data set [2], the Tm was 51 °C.

Regarding GATCCTCATAAGGATC ((((((....)))))), the folding enthalpy in data set [1] was -34.4 kcal/mol. Further, the Tm in data set [2] was determined as 52.6 °C.

Take GATCCTCATGAGGATC ((((((....)))))): the folding enthalpy in data set [1] was -41.1 kcal/mol. Also, the Tm in data set [2] is 58.4 °C.

Turning to GATCCTCCACAGGATC ((((((....)))))), the folding enthalpy in data set [1] was -36 kcal/mol. The Tm in data set [2] was 50.8 °C.

Turning to GATCCTCCCAGGATC ((((((...)))))), in data set [1], the folding enthalpy is -35.8 kcal/mol. Also, in data set [2], the Tm worked out at 55.7 °C.

Turning to GATCCTCCGAAGGATC ((((((....)))))), the folding enthalpy in data set [1] was -16.6 kcal/mol. Besides, the Tm in data set [2] was 48.7 °C.

Turning to GATCCTCCGTAGGATC ((((((....)))))), the folding enthalpy in data set [1] is -20.4 kcal/mol. Besides, the Tm in data set [2] was 48.5 °C.

As to GATCCTCCTAAGGATC ((((((....)))))), the folding enthalpy in data set [1] was -37.5 kcal/mol. For the same sequence, the Tm in data set [2] stood at 53.4 °C.

Take GATCCTCGCTAGGATC ((((((....)))))): the folding enthalpy in data set [1] was -35.6 kcal/mol. Besides, in data set [2], the Tm came to 51.2 °C.

As for GATCCTCGGAGGATC ((((((...)))))), the folding enthalpy in data set [1] was -33.5 kcal/mol. The Tm in data set [2] was found to be 51.6 °C.

Regarding GATCCTCTCGAGGATC ((((((....)))))), the folding enthalpy in data set [1] is -42.4 kcal/mol. In addition, in data set [2], the Tm came to 58 °C.

Regarding GATCCTCTGAAGGATC ((((((....)))))), the folding enthalpy in data set [1] is -36.8 kcal/mol. Also, the Tm in data set [2] came out at 51.6 °C.

On to GATCCTCTTAGGATC ((((((...)))))), for which the folding enthalpy in data set [1] was -35.3 kcal/mol. In data set [2], the Tm was 55.2 °C.

Take GATCCTCTTGAGGATC ((((((....)))))): the folding enthalpy in data set [1] is -41 kcal/mol. For the same sequence, the Tm in data set [2] came to 61.3 °C.

In the case of GATCCTGAATAGGATC ((((((....)))))), the folding enthalpy in data set [1] is -39.2 kcal/mol. In data set [2], the Tm was 59 °C.

As for GATCCTGACAAGGATC ((((((....)))))), the folding enthalpy in data set [1] was -38 kcal/mol. In addition, the Tm in data set [2] was determined as 63 °C.

Consider GATCCTGACGAGGATC ((((((....)))))), for which, in data set [1], the folding enthalpy was -36.4 kcal/mol. In data set [2], the Tm is 56.9 °C.

Turning to GATCCTGAGCAGGATC ((((((....)))))), the folding enthalpy in data set [1] is -36.9 kcal/mol. For the same sequence, the Tm in data set [2] turned out to be 52.3 °C.

On to GATCCTGAGGAGGATC ((((((....)))))), for which the folding enthalpy in data set [1] was -34 kcal/mol. In data set [2], the Tm came out at 49.2 °C.

For the sequence GATCCTGATAGGATC ((((((...)))))), the folding enthalpy in data set [1] is -31.6 kcal/mol. In data set [2], the Tm is 53.2 °C.

For the sequence GATCCTGATGAGGATC ((((((....)))))), the folding enthalpy in data set [1] was -31.9 kcal/mol. Also, in data set [2], the Tm was 51.1 °C.

On to GATCCTGCAGAGGATC ((((((....)))))), for which the folding enthalpy in data set [1] was -39.5 kcal/mol. Also, the Tm in data set [2] stood at 56 °C.

In the case of GATCCTGGAGAGGATC ((((((....)))))), in data set [1], the folding enthalpy is -34.7 kcal/mol. For the same sequence, the Tm in data set [2] is 54 °C.

For the sequence GATCCTGGCAAGGATC ((((((....)))))), in data set [1], the folding enthalpy is -44.6 kcal/mol. Besides, the Tm in data set [2] was 63.3 °C.

Consider GATCCTGGGAAGGATC ((((((....)))))), for which, in data set [1], the folding enthalpy was -42.3 kcal/mol. For the same sequence, the Tm in data set [2] worked out at 59.7 °C.

GATCCTGGGAGGATC ((((((...)))))): the folding enthalpy in data set [1] was -33.8 kcal/mol. Also, the Tm in data set [2] came to 51 °C.

On to GATCCTGGTCAGGATC ((((((....)))))), for which, in data set [1], the folding enthalpy was -41.8 kcal/mol. The Tm in data set [2] was determined as 55.5 °C.

For the sequence GATCCTGTCTAGGATC ((((((....)))))), the folding enthalpy in data set [1] is -39.4 kcal/mol. In addition, the Tm in data set [2] is 56 °C.

Take GATCCTGTTCAGGATC ((((((....)))))): the folding enthalpy in data set [1] is -39.1 kcal/mol. Further, the Tm in data set [2] amounted to 56.8 °C.

For the sequence GATCCTTCTAAGGATC ((((((....)))))), the folding enthalpy in data set [1] is -47.8 kcal/mol. The Tm in data set [2] was determined as 54.4 °C.

GATCCTTCTAGGATC ((((((...)))))): the folding enthalpy in data set [1] is -30.6 kcal/mol. Also, in data set [2], the Tm came to 57.1 °C.

As to GATCCTTGGCAGGATC ((((((....)))))), in data set [1], the folding enthalpy is -35.3 kcal/mol. The Tm in data set [2] was determined as 49.4 °C.

As for GATCCTTGGTAGGATC ((((((....)))))), the folding enthalpy in data set [1] was -31.6 kcal/mol. For the same sequence, the Tm in data set [2] is 51.1 °C.

For the sequence GATCCTTGTAGGATC ((((((...)))))), the folding enthalpy in data set [1] is -34.4 kcal/mol. Besides, the Tm in data set [2] amounted to 55.1 °C.

On to GATCCTTGTGAGGATC ((((((....)))))), for which the folding enthalpy in data set [1] was -38 kcal/mol. The Tm in data set [2] was determined as 56.1 °C.

For the sequence GATCCTTTACAGGATC ((((((....)))))), in data set [1], the folding enthalpy was -51.6 kcal/mol. Moreover, the Tm in data set [2] is 51.1 °C.

Take GATCCTTTATAGGATC ((((((....)))))): the folding enthalpy in data set [1] was -40.2 kcal/mol. Besides, in data set [2], the Tm came to 53.4 °C.

On to GATCCTTTGGAGGATC ((((((....)))))), for which the folding enthalpy in data set [1] was -39.5 kcal/mol. Moreover, in data set [2], the Tm was 53.3 °C.

As for GATCCTTTGTAGGATC ((((((....)))))), the folding enthalpy in data set [1] was -39.7 kcal/mol. In addition, in data set [2], the Tm is 52.6 °C.

With GATCCTTTTCAGGATC ((((((....)))))), in data set [1], the folding enthalpy is -32.6 kcal/mol. For the same sequence, the Tm in data set [2] was 52.6 °C.

For GATCCTTTTGAGGATC ((((((....)))))), the folding enthalpy in data set [1] is -36.9 kcal/mol. Besides, the Tm in data set [2] came to 54.1 °C.

As to GATCGAAAATCGATC ((((((...)))))), the folding enthalpy in data set [1] is -29.9 kcal/mol. Moreover, in data set [2], the Tm turned out to be 47.6 °C.

For the sequence GATCGAAACCTCGATC ((((((....)))))), in data set [1], the folding enthalpy was -39.6 kcal/mol. In data set [2], the Tm was found to be 51.3 °C.

Regarding GATCGAAATATCGATC ((((((....)))))), the folding enthalpy in data set [1] is -32.7 kcal/mol. Also, the Tm in data set [2] came to 49 °C.

GATCGAAATTCGATC ((((((...)))))): the folding enthalpy in data set [1] was -33.7 kcal/mol. In addition, in data set [2], the Tm came out at 48.9 °C.

In the case of GATCGAACGTCGATC ((((((...)))))), in data set [1], the folding enthalpy is -34.9 kcal/mol. Also, the Tm in data set [2] was determined as 49.3 °C.
